According to ChEMBL document CHEMBL1158344, “Synthesis and antinociceptive activities of some pyrazoline derivatives” (Eur J Med Chem, 2009):

Columns and labels:
Mus musculus [1] = assay: Analgesic activity in Swiss albino mouse assessed as analgesia at 10 mg/kg by hot plate method; type: functional
Method in brief: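 Mice (n = 7) were dosed with the test compound in sunflower oil vehicle. Thirty minutes later each mouse was placed on a hot plate at 55 ± 1.0 °C. Latency to forepaw licking or jumping out of the glass beaker was recorded, with a 30 s cut-off. Values are mean ± SEM % analgesia.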

Mus musculus [2] = assay: Antinociceptive activity in Swiss albino mouse assessed as protection against acetic acid-induced writhing at 10 mg/kg, ip administered 30 mins before acetic acid challenge; type: functional; conditions: route intraperitoneal
Method in brief: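 Mice (n = 7) were given the compound i.p. in sunflower oil vehicle, then 0.6% acetic acid i.p. (10 mL/kg) 30 min later. Abdominal contractions and stretches were counted for 10 min, starting 5 min after the acid. % protection = [(control mean − treated mean)/control mean] × 100. Values are mean ± SEM.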

Mus musculus [3] = assay: Analgesic activity in 5 mg/kg naloxone pretreated Swiss albino mouse assessed as analgesia at 100 mg/kg by hot plate method; type: functional
Method in brief: (§1)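 Mice, n = 7 per group, were placed one at a time on a hot plate held at 55 ± 1.0 °C. Latency to forepaw licking or to jumping out of the glass beaker was recorded, with a cut-off of 30 s. Latency was read 30 min after compound at 100 mg/kg or sunflower oil vehicle. In naloxone groups, naloxone 5 mg/kg ip was given 15 min before compound. Results are reported as % analgesia, mean ± SEM.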

Mus musculus [4] = assay: Antinociceptive activity in 5 mg/kg naloxone pretreated Swiss albino mouse assessed as protection against acetic acid-induced writhing at 100 mg/kg, ip administered 30 mins before acetic acid challenge; type: functional
Method in brief: (§2)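 Mice, n = 7 per group, received sunflower oil vehicle or compound at 100 mg/kg ip. 30 min later they were given 0.6% acetic acid ip at 10 mL/kg. Abdominal contractions and stretches were counted over 10 min, starting 5 min after the acetic acid. In naloxone groups, naloxone was given 15 min before compound. % protection = [(control mean − treated mean)/control mean] × 100.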

Mus musculus [5] = assay: Antinociceptive activity in Swiss albino mouse assessed as protection against acetic acid-induced writhing at 100 mg/kg, ip administered 30 mins before acetic acid challenge; type: functional; conditions: route intraperitoneal; method in brief: as §2
Mus musculus [6] = assay: Toxicity in Swiss albino mouse assessed as mortality at 100 mg/kg; type: organism-based; parameters: dose 100 mg/kg; conditions: in vivo
Mus musculus [7] = species: Mus musculus; assay: Neurological deficit effect in Swiss albino mouse assessed as effect on motor coordination by measuring fall latency by Rota rod test; conditions: in vivo
Method in brief: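 Mice were trained for three consecutive days on a Rota-Rod at 16 rev/min, and only those staying on longer than 180 s were used. Each mouse was tested on the rod 5 min after the hot plate test, and the latency to fall was recorded.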

Mus musculus [8] = assay: Analgesic activity in Swiss albino mouse assessed as analgesia at 100 mg/kg by hot plate method; type: functional; method in brief: as §1

| SMILES | Activity (Mus musculus [1]) [%] | Activity (Mus musculus [2]) [%] | Activity (Mus musculus [3]) [%] | Activity (Mus musculus [4]) [%] | Activity (Mus musculus [5]) [%] | Activity (Mus musculus [6]) | Activity (Mus musculus [7]) | Activity (Mus musculus [8]) [%] |
| --- | --- | --- | --- | --- | --- | --- | --- | --- |
| CN1CC[C@]23c4c5ccc(O)c4O[C@H]2[C@@H](O)C=C[C@H]3[C@H]1C5 [MORPHINE] | 92.9 | 87.45 |  |  |  |  |  |  |
| O=C(CSc1nc2ccccc2[nH]1)N1N=C(c2ccccc2)CC1c1ccccc1 (stereo not drawn) |  |  | -1.5 | 12.56 | 85.13 | Non-toxic | Non-toxic | 61.9 |
| Cc1ccc(C2=NN(C(=O)CSc3nc4ccccc4[nH]3)C(c3ccccc3)C2)cc1C (stereo not drawn) |  |  | -0.58 | 19.07 | 97.67 | Non-toxic | Non-toxic | 82.5 |
| O=C(CSc1nc2cc(Cl)ccc2o1)N1N=C(c2ccccc2)CC1c1ccccc1 (stereo not drawn) |  |  | -1.32 | 7.44 | 57.72 | Non-toxic | Non-toxic | 59.7 |
| COc1ccc(C2CC(c3ccccc3)=NN2C(=O)CSc2nc3ccccc3[nH]2)cc1 (stereo not drawn) |  |  | -1.34 | 22.32 | 97.21 | Non-toxic | Non-toxic | 60.6 |
| COc1ccc(C2CC(c3ccccc3)=NN2C(=O)CSc2nc3cc(Cl)ccc3o2)cc1 (stereo not drawn) |  |  | -2.95 | 5.58 | 43.32 | Non-toxic | Non-toxic | 47.7 |
| Cc1ccc(C2=NN(C(=O)CSc3nc4cc(Cl)ccc4o3)C(c3ccccc3)C2)cc1C (stereo not drawn) |  |  | -0.97 | 21.39 | 98.14 | Non-toxic | Non-toxic | 72.6 |
